Assay results published in ChEMBL document CHEMBL1146203, “Acridone-based inhibitors of inosine 5'-monophosphate dehydrogenase: discovery and SAR leading to the identification of N-(2-(6-(4-ethylpiperazin-1-yl)pyridin-3-yl)propan-2-yl)-2- fluoro-9-oxo-9,10-dihydroacridine-3-carboxamide (BMS-566419)” (J Med Chem, 2007).

Columns and labels:
[1] = molecular target: Inosine-5'-monophosphate dehydrogenase 2 (Homo sapiens, UniProt P12268); experiment: Inhibition of human IMPDH2
CCRF-CEM = experiment: Inhibition of CEM cell proliferation; format: functional, cell-based; conditions: Homo sapiens
How it was run: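 Human CEM T-lymphoblasts grown in RPMI 1640 with 10% heat-inactivated FBS and penicillin/streptomycin. Seeded at 3000 cells/well with 0.5% DMSO; compounds tested in triplicate from 10 µM top concentration in 3-fold dilutions.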

PBMC = experiment: Inhibition of T cell proliferation in PBMC cells; format: functional, cell-based; conditions: Homo sapiens
How it was run: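 Human PBMCs isolated from heparinized whole blood by density gradient and plated at 5 × 10^4 cells/well in RPMI 1640 with 10% FBS. Stimulated with anti-CD3 OKT3 (200 ng/mL) plus soluble anti-CD28 (1 µg/mL). Compounds tested in triplicate from 3.3 µM in 3-fold dilutions with 0.5% DMSO for 72 h.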

SMILES | IC50 [1] | IC50 (CCRF-CEM) | IC50 (PBMC)
O=C(NCc1ccccc1)c1ccc2c(=O)c3ccccc3[nH]c2c1 | 2200 nM | – | –
CN(C)c1ccc(C(C)(C)NC(=O)c2cc3[nH]c4ccccc4c(=O)c3cc2F)cn1 | 22 nM | 850 nM | 340 nM
CC(C)(NC(=O)c1cc2[nH]c3ccccc3c(=O)c2cc1F)c1cccnc1 | 11 nM | 420 nM | 140 nM
CC(C)(NC(=O)c1cc2[nH]c3ccccc3c(=O)c2cc1F)c1cnc2c(c1)OCCN2 | 17 nM | 920 nM | 320 nM
CC(C)(C)NC(=O)c1ccc2c(=O)c3ccccc3[nH]c2c1 | 59 nM | 3300 nM | –
C[C@@H](NC(=O)c1ccc2c(=O)c3ccccc3[nH]c2c1)c1ccccc1 | 95 nM | – | –
COc1c(C)c2c(c(O)c1C/C=C(\C)CCC(=O)O)C(=O)OC2 [MYCOPHENOLIC ACID] | – | – | 130 nM
Cc1cc(C(C)(C)NC(=O)c2cc3[nH]c4ccccc4c(=O)c3cc2F)cnc1N1CCOCC1 | 11 nM | 870 nM | 270 nM

More lines, main results first:

IC50 [1] | IC50 (CCRF-CEM) | SMILES | IC50 (PBMC)
53 nM | 2300 nM | CC(C)(NC(=O)c1ccc2c(=O)c3ccccc3[nH]c2c1)c1ccncc1 | 630 nM
7.9 nM | 380 nM | CN(C)S(=O)(=O)c1cccc(C(C)(C)NC(=O)c2cc3[nH]c4ccccc4c(=O)c3cc2F)c1 | 130 nM
12 nM | 480 nM | CC(C)(NC(=O)c1cc2[nH]c3ccccc3c(=O)c2cc1F)c1ccc(S(C)(=O)=O)cc1 | 170 nM
19 nM | – | CC(C)(NC(=O)c1ccc2c(=O)c3ccccc3[nH]c2c1)c1ccccc1 | 730 nM
14 nM | 640 nM | CN(C)c1cc(C(C)(C)NC(=O)c2cc3[nH]c4ccccc4c(=O)c3cc2F)ccn1 | 220 nM
